Experimental data: ChEMBL document CHEMBL4513216, “Probing the Open Global Health Chemical Diversity Library for Multistage-Active Starting Points for Next-Generation Antimalarials” (ACS Infect Dis, 2020)

Assay: Toxicity liver stage against HepG2, at 10uM
Assay type: cell-based
Set-up: test concentration 10 uM, cell line HepG2-A16-CD81EGFP
Details: human, HepG2-A16-CD81EGFP cells; read-out: INHIBITION
Method in brief: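 Uninfected HepG2-A16-CD81EGFP cells, 3 × 10^3 per well, 1536-well, plated on prespotted compound at 10 μM final, parasite-free screening media added to match infected plates; puromycin 10 μM positive, DMSO 0.5% negative; run in parallel with 48 h PbLuc assay at 37 °C, 5% CO2; viability by CellTiter-Glo luminescence, normalized to controls.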

SMILES	cytotoxicity at 10 µM [%]
Cc1c(CN2CCCCC2)c(O)n(CCO)c(=O)c1C#N	-1.64
N#CCc1ccc(NC(=O)Cn2cc(I)cn2)cc1	8.44
CC(=O)c1c(O)n(C)c2ccccc12	1.64
Cc1ccc(CNC(=O)CCC(=O)NCCC(C)C)o1	-9.74
Cc1nc(N2CCCC2)ncc1-c1cc(O)nc(N2CCCCC2)n1	10.7
CCC1=NC(SCC(=O)c2ccc(OC)cc2)c2cc(CC)sc2N1 (stereo not drawn)	9.4
Cc1nn(C)c2cnn(CC(=O)NCc3ccc4c(c3)OCO4)c12	4.45
CSc1nc2ccsc2c(=O)n1CC(=O)N(C)c1ccccc1	-5.57
Cc1ccc2cnn(CCC(=O)NCc3c(C)nn(C)c3C)c2c1	-8.19
Cc1cc(C)c2nc(C)c(C(=O)N3CCC(CCN(C)C)CC3)cc2c1	-4.91
COc1cccc(CC(=O)NCc2cnc(C)nc2C2CCCN2C)c1 (stereo not drawn)	-7.47
O=C(c1cccnc1)N1CCCC1c1nc(O)cc(-c2ccccn2)n1 (stereo not drawn)	-5.91
COCCC(=O)N1CCCC1c1csc(Nc2ncccn2)n1 (stereo not drawn)	-4.33
Cc1nccn1-c1cncc(C2CCCN2Cc2ccccc2)n1 (stereo not drawn)	-8.52
O=C(c1ccccc1Cl)N1CC[C@H](O)[C@@H](N2CCOCC2)CC1	-4.91
CC(NC(=O)NC1CCN(Cc2ccccn2)CC1)c1ccco1 (stereo not drawn)	13.9
CSCC(=O)N1CCOC(c2nc(C)n[nH]2)C1 (stereo not drawn)	0.986
CN(c1ncc(S(N)(=O)=O)s1)C1CCc2ccccc21 (stereo not drawn)	-1.62
CCN(C)CC1CCN(S(=O)(=O)c2cc(C)c(F)cc2Cl)C1 (stereo not drawn)	-8.38
CCS(=O)(=O)N1CCC(Nc2c(F)cc(C#N)cc2F)CC1	8.13
CC(NC1(CNC(=O)OC(C)(C)C)CCOCC1)c1ccccc1 (stereo not drawn)	3.63

SMILES	cytotoxicity at 10 µM [%]
Cc1nn(C)c2ncc(S(=O)(=O)N3CCCC(C(N)=O)C3)cc12 (stereo not drawn)	3.45
CCc1cc(CNC(=O)NCC(c2ccco2)N2CCCC2)[nH]n1 (stereo not drawn)	0.238
CC(C)n1c(C2CCCN(CC(=O)NC(N)=O)C2)nc2ccccc21 (stereo not drawn)	-7.9
CCC1CN(CC(=O)NCc2ccco2)CCO1 (stereo not drawn)	-7.66
CN(CC(=O)N1CCCC1c1noc(C2CC2)n1)C1CC1 (stereo not drawn)	9.62
O=C(C1CCCCC1)N1CCC2(CC1)OCCO2	9.77
CCc1nnc2n1CCN(C(=O)c1ccc(C)c(S(N)(=O)=O)c1)C2	-4.55
Cc1cc(F)c2c(c1)CCCN2Cc1nc2c(cnn2C)c(=O)[nH]1	1.89
COc1cc(C(C)=O)ccc1SCC(=O)Nc1ccccn1	11.7
O=C(c1coc2ccccc12)N1CCS(=O)(=O)CC1	2.64
NC(=O)c1ccc(OCCC(=O)NC2CCc3c(F)cccc32)cc1 (stereo not drawn)	2.02
CC(NCC1CCN(CCO)CC1)c1ccc(C(F)(F)F)cc1 (stereo not drawn)	-7.28
O=C(NC1(c2nccs2)CCCC1)c1cc(C2CC2)on1	6.65
Cc1cc(C(=O)N2CCCC(c3nncn3C)C2)no1 (stereo not drawn)	0.541
Cc1cnn(CCNCc2c(C)nn(CCO)c2C)c1	6.35
CC(C(=O)NCC1(c2c(F)cccc2F)CCCC1)S(C)(=O)=O (stereo not drawn)	8.14
Cc1cc(C(=O)NCCN2CCC(C)CC2)nn1C(C)(C)C	13.3
Cc1ccc(OCC(=O)NCC(C)C)nc1	-18.3
CCS(=O)(=O)N1CCCn2nnc(Cn3cccc3)c2C1	9.77
COc1ccc(-c2cn([C@H](CO)CC(C)C)nn2)cn1	-2.03
O=C(NC1CCNC1)C1(N2CCCCC2)Cc2ccccc2C1 (stereo not drawn)	-5.76

SMILES	cytotoxicity at 10 µM [%]
CC(c1cccc(-c2nccn2CCc2ccccn2)c1)N(C)C (stereo not drawn)	7.62
COc1ccc(C2CC(=O)NCc3nc4ccccn4c32)cn1 (stereo not drawn)	-3.95
CCN(Cc1nc(COC)no1)C(=O)CCn1c(C)cc2ccccc21	-0.0679
CCC[C@@H]1CN(Cc2ccc(N(C)C)nc2)C[C@H]1N(C)C	-15.1
CCn1c(C2CCCN(S(=O)(=O)C3CC3)C2)nn(CCN(C)C)c1=O (stereo not drawn)	0.522
CSCCCNC(=O)C1CCC(=O)N(C2CCCC2)C1 (stereo not drawn)	-11.1
O=C1CC[C@@H](CN(Cc2ccncc2)Cc2nc(CC3CC3)no2)N1	3.86
CC(C)Oc1cc(N2C[C@H](C3CC3)[C@@H](N)C2)nc(N)n1	-4.75
CC1(C)Cc2nc(C(C)(C)C)ncc2C(NC(=O)CN)C1 (stereo not drawn)	-6.55
O=C(CCc1cn[nH]c1)N1C[C@@H](CN2CCCCCC2)[C@@H](CO)C1	2.62
COc1ccc(C2CC(=O)NCc3nc(N(C)C)sc32)c(O)c1 (stereo not drawn)	3.3
CSc1ncc(CNC(C)c2cnn(-c3ccccc3)c2C)cn1 (stereo not drawn)	-3.63
COc1ccc2cc(CN(C)CCc3cn[nH]c3)c(=O)[nH]c2c1	0.363
COc1cccc(-c2n[nH]c3c2CN(C(=O)c2cc(C)n(C)n2)CC3)c1	-0.159
COc1ccccc1CCN1CCCC(CN(C)Cc2cc(C)n[nH]2)C1 (stereo not drawn)	-4.52
CCCN1CCN(Cc2cccc(OCC(N)=O)c2)[C@H]2CS(=O)(=O)C[C@H]21	2.77
Cc1cc(C)nc(N2CCN(C(=O)c3ccc(C4CCCO4)s3)CC2)n1 (stereo not drawn)	9.07
O=C(c1ccon1)N1CCc2ncnc(NCc3cccnc3)c2CC1	-1.9
CC(c1ccccn1)N(C)Cc1ccc(CCC(C)(C)O)cc1 (stereo not drawn)	1.82
NCC1CCN(c2nc(C3CCCC3)nc3c2CCNCC3)C1 (stereo not drawn)	16.1
CN1CCCCC1CCC(=O)NCCSc1cnn[nH]1 (stereo not drawn)	0.00194

SMILES	cytotoxicity at 10 µM [%]
O=C(O)C(c1ccc2[nH]ccc2c1)N1CCOCC1 (stereo not drawn)	13.1
Cc1cc(N2CCC(c3ncc[nH]3)CC2)nc(N)n1	-7.54
FC(F)(F)COc1cccc(-c2nc3c([nH]2)CCNC3)c1	4.5
Cc1cccc(N2CCC(N3CCCC4(CN(C)C(=O)O4)C3)CC2)c1C (stereo not drawn)	-12.8
COc1ccc(C(=O)N2C[C@@H](CN3CCCCC3)[C@@H](CO)C2)cc1Cl	-0.703
CCOC(=O)c1c(NC(=O)C2CCN(C(C)=O)CC2)sc(C)c1CC	10.9
CCCC1(CO)CCCN(C(=O)CNC(C)=O)C1 (stereo not drawn)	3.43
CC(C)c1nccn1CCCNC(=O)c1ccc(-c2cccnc2)nc1	-11.8
CN(C)Cc1ccc(C2CCCCN2C(=O)c2cc(C3CC3)n[nH]2)cc1 (stereo not drawn)	-9.09
CC(CCN1CCn2nc(CNC(=O)N(C)C)cc2C1)c1ccccc1 (stereo not drawn)	-11.8
Cc1nc(C2CCN(C(=O)CO)CC2)cc(N2CCOCC2)n1	-12.2
Cc1nc(CN2CCCC2c2nc(C(C)C)no2)cs1 (stereo not drawn)	-9.7
CC(C)c1cc(NCC(O)CO)n2nccc2n1 (stereo not drawn)	-24.8
CCc1c(O)n(C(C)CC)c(SCC(=O)c2ccccc2)nc1=O (stereo not drawn)	-2.11
O=C(CN1CCOC(CNc2cccnn2)C1)NCc1cccs1 (stereo not drawn)	-14
Cc1nn(C)cc1S(=O)(=O)NCC(c1ccccc1)N1CCCCCC1 (stereo not drawn)	-13.6
Cn1ccnc1CN1CCC2(CC1)COCCN(S(C)(=O)=O)C2	3.39
CN1CCN(Cc2cccnc2)C2(CCN(c3ncccn3)C2)C1=O (stereo not drawn)	1.31
O=C(c1cccc(F)c1)N1CCCC1c1ncc2c(n1)CCNC2 (stereo not drawn)	-12.2
Cc1ccc(CN2CCOC3(CCN(CC4CCOC4)CC3)C2)cc1 (stereo not drawn)	-117
